Measurements from PubChem BioAssay AID588594 (Sanford-Burnham Center for Chemical Genomics, 2011).
Activity calls are given as the source filed them.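 Rule for the calls: active = mean EC50 of 20 µM or lower; inactive = the rest.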

Target: CHO-CHOP luciferase reporter, UPR apoptotic arm activation
Assay: activators of PERK-eIF2a-CHOP apoptotic UPR arm, SAR follow-up, cell-based, CHO-CHOP line, luminescence, set 2 (AID 588594)
Outline: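 Assay system: CHO cells, stable CHOP luciferase reporter | Amount: 500 cells/well | Incubation: Seeding 16-18 h before compounds, 6 h exposure at 37 °C | Detection: Luminescence after Steady-Glo luciferase reagent addition | Controls: High tunicamycin 10 µg/mL, low DMSO alone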

EC50	Compound
1.19 µM	O=C(Nc1ccc(S(=O)(=O)C2CCOCC2)cc1)c1ccc([N+](=O)[O-])o1
> 80 µM (inactive)	CC1(C)CCN(S(=O)(=O)c2ccc(NC(=O)c3ccc(C(F)(F)F)o3)cc2)CC1
> 77.5 µM (inactive)	Cn1c([N+](=O)[O-])cnc1C(=O)Nc1ccc(S(=O)(=O)N2CCC(C)(C)CC2)cc1
8.28 µM	O=C(Nc1nc2cc(F)c(F)cc2s1)c1ccccn1
6.87 µM	O=C(Nc1nc2cc(F)cc(F)c2s1)c1ccccn1
5.59 µM	O=C(Nc1nc2ccc(F)c(F)c2s1)c1ccccn1
7 µM	O=C(Nc1nc2cccc(F)c2s1)c1ccccn1
5.99 µM	O=C(Nc1nc2ccc(Cl)cc2s1)c1ccccn1
0.732 µM	O=C(Nc1ccc(S(=O)(=O)N2CCC3(CCCCC3)CC2)cc1)c1ccc([N+](=O)[O-])o1
0.739 µM	O=C(Nc1ccc(S(=O)(=O)N2CCC(Cl)CC2)cc1)c1ccc([N+](=O)[O-])o1
0.774 µM	O=C(Nc1ccc(S(=O)(=O)N2CCC(F)CC2)cc1)c1ccc([N+](=O)[O-])o1
0.676 µM	CC(C)(C)C1CCN(S(=O)(=O)c2ccc(NC(=O)c3ccc([N+](=O)[O-])o3)cc2)CC1
1.36 µM	CC1CN(S(=O)(=O)c2ccc(NC(=O)c3ccc([N+](=O)[O-])o3)cc2)CC(C)O1 (stereo not drawn)
> 80 µM (inactive)	CC1(C)CCN(S(=O)(=O)c2ccc(NC(=O)c3cccc([N+](=O)[O-])c3)cc2)CC1
4.68 µM	O=C(Nc1nc2ccc(C(F)(F)F)cc2s1)c1ccccn1
6.65 µM	O=C(Nc1nc2c(F)ccc(F)c2s1)c1ccccn1
7.13 µM	O=C(Nc1nc2cc(F)ccc2s1)c1ccccn1
9.88 µM	O=C(Nc1nc2c(F)c(F)ccc2s1)c1ccccn1
